Results from ChEMBL document CHEMBL4396885, “Thioether-based 2-aminobenzamide derivatives: Novel HDAC inhibitors with potent in vitro and in vivo antitumor activity” (Eur J Med Chem, 2019).

What was measured:
Histone deacetylase 8 = target: T1, Histone deacetylase 8 (Homo sapiens, UniProt Q9BY41); assay: Inhibition of recombinant human HDAC8 assessed as decrease in deacetylation of FLUOR DE LYS substrate preincubated for 10 mins followed by substrate addition and measured after 30 mins by fluorescence based assay
T1 sequence (Q9BY41 whole entry): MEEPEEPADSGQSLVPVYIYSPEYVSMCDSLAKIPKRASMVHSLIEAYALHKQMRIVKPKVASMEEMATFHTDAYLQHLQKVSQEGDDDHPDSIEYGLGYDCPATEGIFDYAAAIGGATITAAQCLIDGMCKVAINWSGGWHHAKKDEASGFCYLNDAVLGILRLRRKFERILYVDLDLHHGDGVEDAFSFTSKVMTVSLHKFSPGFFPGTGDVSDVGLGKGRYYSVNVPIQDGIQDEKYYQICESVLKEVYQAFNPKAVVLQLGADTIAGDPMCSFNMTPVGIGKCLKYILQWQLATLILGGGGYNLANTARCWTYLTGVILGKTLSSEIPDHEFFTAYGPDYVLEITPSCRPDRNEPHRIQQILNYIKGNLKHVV

Histone deacetylase 2 = Histone deacetylase 2 (Homo sapiens, UniProt Q92769); assay: Inhibition of recombinant human HDAC2 assessed as decrease in deacetylation of FLUOR DE LYS Green substrate preincubated for 10 mins followed by substrate addition and measured after 30 mins by fluorescence based assay
NIH3T3 = assay: Cytotoxicity against mouse NIH/3T3 cells assessed as reduction in cell viability after 72 hrs by CCK-8 assay; assay type: cell-based; settings: NIH3T3, 72 h
HeLa [1] = assay: Antiproliferative activity against human HeLa cells assessed as growth inhibition at 8 uM after 72 hrs by CCK-8 assay relative to control; assay type: functional; settings: read-out: GI
Histone deacetylase = assay: Inhibition of HDAC in human HeLa cell nuclear extract assessed as decrease in deacetylation of FLUOR DE LYS Green substrate preincubated for 10 mins followed by substrate addition and measured after 30 mins by fluorescence based assay; assay type: cell-free
A549 [2] = assay: Antiproliferative activity against human A549 cells assessed as decrease in cell viability after 72 hrs by CCK-8 assay; assay type: functional, cell-based; settings: A549, 72 h
Outline: (§1)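 Cells grown to 70–85% confluence (A375, A549, HCT116 in RPMI1640; HeLa, SMMC7721 in DMEM; 10% FBS, 37 °C, 5% CO2), seeded 4000/well, dosed after 12 h across a concentration range, incubated 72 h, then CCK-8 for 1 h; absorbance at 450 nm. IC50 as mean ± SD of three separate experiments.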

Histone deacetylase 1 = Histone deacetylase 1 (Homo sapiens, UniProt Q13547); assay: Inhibition of recombinant human His tagged HDAC1 expressed in baculovirus infected insect cells assessed as decrease in deacetylation of FLUOR DE LYS Green substrate preincubated for 10 mins followed by substrate addition and measured after 30 mins by fluorescence based assay
SMMC-7721 [3] = assay: Antiproliferative activity against human SMMC7721 cells assessed as growth inhibition at 8 uM after 72 hrs by CCK-8 assay relative to control; assay type: functional; settings: SMMC-7721, 72 h, read-out: GI
HeLa [4] = assay: Antiproliferative activity against human HeLa cells assessed as growth inhibition at 2 uM after 72 hrs by CCK-8 assay relative to control; assay type: functional; settings: read-out: GI
A-375 [5] = assay: Antiproliferative activity against human A375 cells assessed as growth inhibition at 2 uM after 72 hrs by CCK-8 assay relative to control; assay type: functional; settings: A-375, 72 h, read-out: GI
HCT-116 [6] = assay: Antiproliferative activity against human HCT116 cells assessed as growth inhibition at 8 uM after 72 hrs by CCK-8 assay relative to control; assay type: functional; settings: HCT-116, 72 h, read-out: GI
SMMC-7721 [7] = assay: Antiproliferative activity against human SMMC7721 cells assessed as decrease in cell viability after 72 hrs by CCK-8 assay; assay type: functional, cell-based; settings: SMMC-7721, 72 h; outline: as §1
A549 [8] = assay: Antiproliferative activity against human A549 cells assessed as growth inhibition at 2 uM after 72 hrs by CCK-8 assay relative to control; assay type: functional; settings: A549, 72 h, read-out: GI
A549 [9] = assay: Antiproliferative activity against human A549 cells assessed as growth inhibition at 8 uM after 72 hrs by CCK-8 assay relative to control; assay type: functional; settings: A549, 72 h, read-out: GI
HeLa [10] = assay: Antiproliferative activity against human HeLa cells assessed as decrease in cell viability after 72 hrs by CCK-8 assay; assay type: functional, cell-based; outline: as §1
A-375 [11] = assay: Antiproliferative activity against human A375 cells assessed as decrease in cell viability after 72 hrs by CCK-8 assay; assay type: functional, cell-based; settings: A-375, 72 h; outline: as §1
HCT-116 [12] = assay: Antiproliferative activity against human HCT116 cells assessed as decrease in cell viability after 72 hrs by CCK-8 assay; assay type: functional, cell-based; settings: HCT-116, 72 h; outline: as §1
[13] = target: Histone deacetylase 3/NCoR1 (Homo sapiens, UniProt O15379); assay: Inhibition of recombinant human HDAC3/NCOR1 assessed as decrease in deacetylation of FLUOR DE LYS SIRT1 substrate preincubated for 10 mins followed by substrate addition and measured after 30 mins by fluorescence based assay; assay type: protein-complex assay
SMMC-7721 [14] = assay: Antiproliferative activity against human SMMC7721 cells assessed as growth inhibition at 2 uM after 72 hrs by CCK-8 assay relative to control; assay type: functional; settings: SMMC-7721, 72 h, read-out: GI
HCT-116 [15] = assay: Antiproliferative activity against human HCT116 cells assessed as growth inhibition at 2 uM after 72 hrs by CCK-8 assay relative to control; assay type: functional; settings: HCT-116, 72 h, read-out: GI
A-375 [16] = assay: Antiproliferative activity against human A375 cells assessed as growth inhibition at 8 uM after 72 hrs by CCK-8 assay relative to control; assay type: functional; settings: A-375, 72 h, read-out: GI
[17] = target: T2, Protein deacetylase HDAC6 (Homo sapiens, UniProt Q9UBN7); assay: Inhibition of recombinant human His tagged HDAC6 expressed in baculovirus infected insect cells assessed as decrease in deacetylation of FLUOR DE LYS SIRT1 substrate by measuring decrease in fluorescence preincubated for 10 mins followed by substrate addition and measured after 30 mins by fluorescence based assay
T2 sequence (Q9UBN7 whole entry): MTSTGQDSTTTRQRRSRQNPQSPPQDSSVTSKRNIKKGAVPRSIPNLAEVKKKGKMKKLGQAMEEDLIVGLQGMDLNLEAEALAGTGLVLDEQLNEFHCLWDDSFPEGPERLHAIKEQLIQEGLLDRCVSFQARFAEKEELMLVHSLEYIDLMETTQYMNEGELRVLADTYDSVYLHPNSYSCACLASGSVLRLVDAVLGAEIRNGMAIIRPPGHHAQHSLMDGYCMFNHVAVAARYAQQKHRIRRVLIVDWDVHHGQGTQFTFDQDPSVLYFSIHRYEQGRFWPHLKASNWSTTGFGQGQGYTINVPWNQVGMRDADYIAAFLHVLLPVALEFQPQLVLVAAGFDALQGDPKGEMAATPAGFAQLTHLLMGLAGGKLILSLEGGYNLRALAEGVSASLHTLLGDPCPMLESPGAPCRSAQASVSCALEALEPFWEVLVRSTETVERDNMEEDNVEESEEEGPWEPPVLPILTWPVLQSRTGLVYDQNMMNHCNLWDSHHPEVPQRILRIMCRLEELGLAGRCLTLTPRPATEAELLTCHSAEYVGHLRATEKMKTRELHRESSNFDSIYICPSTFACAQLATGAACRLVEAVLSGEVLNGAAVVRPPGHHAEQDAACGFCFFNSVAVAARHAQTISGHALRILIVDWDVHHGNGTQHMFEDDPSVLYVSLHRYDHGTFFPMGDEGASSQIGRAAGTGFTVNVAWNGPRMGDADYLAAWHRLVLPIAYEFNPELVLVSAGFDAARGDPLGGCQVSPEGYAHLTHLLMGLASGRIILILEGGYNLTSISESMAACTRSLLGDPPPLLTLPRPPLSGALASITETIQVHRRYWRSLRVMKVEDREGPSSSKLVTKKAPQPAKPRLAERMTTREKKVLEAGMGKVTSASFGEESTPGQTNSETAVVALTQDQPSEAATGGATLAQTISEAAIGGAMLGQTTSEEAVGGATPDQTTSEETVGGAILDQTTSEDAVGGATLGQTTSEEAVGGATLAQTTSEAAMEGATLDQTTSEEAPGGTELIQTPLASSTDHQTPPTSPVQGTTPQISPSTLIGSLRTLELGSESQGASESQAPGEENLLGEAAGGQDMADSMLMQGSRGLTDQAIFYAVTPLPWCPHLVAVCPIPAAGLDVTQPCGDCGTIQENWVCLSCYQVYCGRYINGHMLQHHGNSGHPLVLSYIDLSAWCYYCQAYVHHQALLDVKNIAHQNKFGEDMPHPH

Histone deacetylase 3/NCoR1, sequence (O15379 whole entry): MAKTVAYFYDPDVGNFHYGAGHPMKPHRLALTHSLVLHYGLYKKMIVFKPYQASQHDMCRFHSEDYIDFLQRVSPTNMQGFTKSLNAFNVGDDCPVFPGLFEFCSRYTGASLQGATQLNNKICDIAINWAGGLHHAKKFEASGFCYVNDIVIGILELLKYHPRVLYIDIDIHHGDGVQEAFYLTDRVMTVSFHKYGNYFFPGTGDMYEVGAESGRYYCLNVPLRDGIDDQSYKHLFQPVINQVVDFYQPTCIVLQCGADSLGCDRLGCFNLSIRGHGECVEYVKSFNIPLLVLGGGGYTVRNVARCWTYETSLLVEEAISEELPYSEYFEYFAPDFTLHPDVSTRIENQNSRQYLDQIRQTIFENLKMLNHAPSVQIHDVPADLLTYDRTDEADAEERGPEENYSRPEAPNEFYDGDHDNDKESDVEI
Histone deacetylase 3/NCoR1, sequence (O75376 whole entry, further chain): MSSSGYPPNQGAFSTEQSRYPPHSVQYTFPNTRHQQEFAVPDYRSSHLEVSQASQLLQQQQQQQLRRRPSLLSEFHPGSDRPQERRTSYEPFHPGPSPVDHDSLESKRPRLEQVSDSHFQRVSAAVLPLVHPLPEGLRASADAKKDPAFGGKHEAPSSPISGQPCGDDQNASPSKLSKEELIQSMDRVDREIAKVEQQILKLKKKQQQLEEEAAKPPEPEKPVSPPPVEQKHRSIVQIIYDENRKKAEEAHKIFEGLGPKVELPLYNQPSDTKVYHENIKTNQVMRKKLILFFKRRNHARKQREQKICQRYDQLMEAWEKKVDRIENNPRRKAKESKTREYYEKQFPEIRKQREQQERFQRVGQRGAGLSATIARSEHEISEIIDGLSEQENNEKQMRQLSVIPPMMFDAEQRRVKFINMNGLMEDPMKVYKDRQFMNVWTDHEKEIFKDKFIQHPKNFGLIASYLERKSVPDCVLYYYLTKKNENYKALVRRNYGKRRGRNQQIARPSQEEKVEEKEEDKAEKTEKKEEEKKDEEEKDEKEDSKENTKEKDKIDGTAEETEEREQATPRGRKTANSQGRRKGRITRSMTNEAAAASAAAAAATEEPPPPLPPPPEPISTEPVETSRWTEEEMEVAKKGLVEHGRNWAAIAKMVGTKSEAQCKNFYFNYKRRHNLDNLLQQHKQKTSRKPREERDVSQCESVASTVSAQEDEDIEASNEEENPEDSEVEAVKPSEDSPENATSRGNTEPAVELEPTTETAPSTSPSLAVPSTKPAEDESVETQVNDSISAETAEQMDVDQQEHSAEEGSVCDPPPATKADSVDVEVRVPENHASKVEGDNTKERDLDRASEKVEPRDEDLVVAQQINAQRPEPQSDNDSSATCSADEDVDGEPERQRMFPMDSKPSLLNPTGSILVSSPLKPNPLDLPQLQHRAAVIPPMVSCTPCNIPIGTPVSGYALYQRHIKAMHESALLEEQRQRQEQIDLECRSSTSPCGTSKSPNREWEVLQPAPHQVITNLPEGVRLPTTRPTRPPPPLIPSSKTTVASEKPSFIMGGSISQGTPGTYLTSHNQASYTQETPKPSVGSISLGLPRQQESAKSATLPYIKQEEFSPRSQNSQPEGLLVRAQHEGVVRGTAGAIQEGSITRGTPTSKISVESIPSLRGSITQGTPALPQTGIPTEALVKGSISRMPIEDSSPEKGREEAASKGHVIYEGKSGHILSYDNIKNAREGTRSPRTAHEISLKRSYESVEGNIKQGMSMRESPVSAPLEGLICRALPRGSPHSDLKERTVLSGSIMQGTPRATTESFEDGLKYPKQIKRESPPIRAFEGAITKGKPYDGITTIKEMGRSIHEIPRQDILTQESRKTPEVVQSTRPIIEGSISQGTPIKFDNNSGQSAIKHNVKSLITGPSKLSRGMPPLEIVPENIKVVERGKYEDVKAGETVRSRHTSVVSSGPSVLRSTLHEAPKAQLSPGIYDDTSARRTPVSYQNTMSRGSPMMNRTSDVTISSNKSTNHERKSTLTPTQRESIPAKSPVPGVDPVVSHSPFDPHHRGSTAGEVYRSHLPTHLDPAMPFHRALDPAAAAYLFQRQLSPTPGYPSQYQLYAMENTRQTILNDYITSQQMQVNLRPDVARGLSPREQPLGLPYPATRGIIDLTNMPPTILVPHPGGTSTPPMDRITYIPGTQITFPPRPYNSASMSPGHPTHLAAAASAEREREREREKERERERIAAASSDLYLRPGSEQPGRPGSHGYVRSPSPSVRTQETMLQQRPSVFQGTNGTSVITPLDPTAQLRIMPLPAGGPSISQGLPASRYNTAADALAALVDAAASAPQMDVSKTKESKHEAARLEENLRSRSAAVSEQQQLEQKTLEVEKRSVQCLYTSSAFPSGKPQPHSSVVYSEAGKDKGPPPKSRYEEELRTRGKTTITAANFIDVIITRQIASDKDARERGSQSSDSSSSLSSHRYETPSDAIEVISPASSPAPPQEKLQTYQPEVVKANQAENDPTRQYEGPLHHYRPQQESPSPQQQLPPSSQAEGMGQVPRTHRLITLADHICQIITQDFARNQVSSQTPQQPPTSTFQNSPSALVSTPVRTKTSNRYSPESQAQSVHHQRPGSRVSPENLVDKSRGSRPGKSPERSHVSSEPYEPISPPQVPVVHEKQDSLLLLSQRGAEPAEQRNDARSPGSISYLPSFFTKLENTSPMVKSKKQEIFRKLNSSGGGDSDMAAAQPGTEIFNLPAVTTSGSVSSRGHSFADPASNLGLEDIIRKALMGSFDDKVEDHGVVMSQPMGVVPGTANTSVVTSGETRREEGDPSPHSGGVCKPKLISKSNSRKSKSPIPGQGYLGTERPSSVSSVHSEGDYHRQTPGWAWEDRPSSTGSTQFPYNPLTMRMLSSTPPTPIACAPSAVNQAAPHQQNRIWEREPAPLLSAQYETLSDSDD
Histone deacetylase 1, sequence (Q13547 whole entry): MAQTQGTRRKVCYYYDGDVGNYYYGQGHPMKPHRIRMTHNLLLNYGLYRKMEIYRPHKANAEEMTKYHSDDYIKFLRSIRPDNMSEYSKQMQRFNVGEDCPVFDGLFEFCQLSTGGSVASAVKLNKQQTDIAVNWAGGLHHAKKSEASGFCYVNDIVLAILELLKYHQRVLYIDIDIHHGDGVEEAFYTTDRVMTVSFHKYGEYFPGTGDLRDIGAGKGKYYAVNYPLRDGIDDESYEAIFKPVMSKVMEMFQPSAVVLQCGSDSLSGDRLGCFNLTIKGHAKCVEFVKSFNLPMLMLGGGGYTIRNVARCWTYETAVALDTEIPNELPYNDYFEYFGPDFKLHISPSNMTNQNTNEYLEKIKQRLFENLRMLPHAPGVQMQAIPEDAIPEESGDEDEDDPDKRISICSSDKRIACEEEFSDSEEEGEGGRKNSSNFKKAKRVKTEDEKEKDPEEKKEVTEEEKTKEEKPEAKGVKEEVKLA
Histone deacetylase 2, sequence (Q92769 whole entry): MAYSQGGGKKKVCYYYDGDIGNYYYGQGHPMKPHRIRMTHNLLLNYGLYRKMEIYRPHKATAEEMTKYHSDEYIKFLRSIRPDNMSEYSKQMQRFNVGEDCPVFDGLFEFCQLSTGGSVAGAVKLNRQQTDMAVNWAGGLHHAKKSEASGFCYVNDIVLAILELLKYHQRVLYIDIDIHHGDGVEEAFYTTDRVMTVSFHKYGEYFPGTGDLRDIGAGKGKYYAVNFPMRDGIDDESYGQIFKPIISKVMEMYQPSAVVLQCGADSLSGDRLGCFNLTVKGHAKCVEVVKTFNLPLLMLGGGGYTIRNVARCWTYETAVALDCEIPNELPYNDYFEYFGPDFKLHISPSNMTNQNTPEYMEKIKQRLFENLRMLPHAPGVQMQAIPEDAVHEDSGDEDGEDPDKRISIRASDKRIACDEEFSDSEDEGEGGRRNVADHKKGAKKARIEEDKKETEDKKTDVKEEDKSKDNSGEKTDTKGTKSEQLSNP

IC50 (Histone deacetylase 8) [µM]	IC50 (Histone deacetylase 2) [µM]	IC50 (Histone deacetylase) [µM]	IC50 (A549 [2]) [µM]	IC50 (Histone deacetylase 1) [µM]	IC50 (SMMC-7721 [7]) [µM]	IC50 (HeLa [10]) [µM]	IC50 (A-375 [11]) [µM]	IC50 (HCT-116 [12]) [µM]	Structure (SMILES)	IC50 (NIH3T3) [µM]	inhibition of growth at 8 µM (HeLa [1]) [%]	inhibition of growth at 8 µM (SMMC-7721 [3]) [%]	inhibition of growth at 2 µM (HeLa [4]) [%]	inhibition of growth at 2 µM (A-375 [5]) [%]	inhibition of growth at 8 µM (HCT-116 [6]) [%]	inhibition of growth at 2 µM (A549 [8]) [%]	inhibition of growth at 8 µM (A549 [9]) [%]	inhibition of growth at 2 µM (SMMC-7721 [14]) [%]	inhibition of growth at 2 µM (HCT-116 [15]) [%]	inhibition of growth at 8 µM (A-375 [16]) [%]	also measured
> 32	0.441	1.995	0.97	0.011	1.89	1.14	1.55	1.14	Nc1ccccc1NC(=O)c1ccc(CSc2nccc(C(F)(F)F)n2)cc1	1.85	83.4	80.6	68.3	54.4	93.1	75.4	95.1	66.1	82.7	80.1	IC50 [13]: 0.274 µM; IC50 [17]: > 32 µM
> 32	0.139	10.72	2.89	0.02	2.76	2.09	3.67	2.49	Cc1cc(C)cc(SCc2ccc(C(=O)Nc3ccccc3N)cc2)c1	3.34	78.8	85.1	40.1	48.5	72.9	33.3	78.5	29.1	3.22	74.7	IC50 [13]: 0.381 µM; IC50 [17]: > 32 µM
–	–	–	3.25	–	4.88	6.43	2.86	2.81	Nc1ccccc1NC(=O)c1ccc(CSCCc2ccccc2)cc1	–	74.8	77.9	27.7	21.8	81.3	44.9	84.1	28.1	30.5	69.9	–
–	–	–	5.68	–	3.4	3.07	4.42	2	COc1ccc(SCc2ccc(C(=O)Nc3ccccc3N)cc2)cc1OC	–	79.9	78.9	15.2	18.1	91.5	19.9	80.1	20.2	33.6	84.6	–
